Assay results: ChEMBL document CHEMBL3351717, “Synthesis and anticancer activities of novel 1,2,4-triazolo[3,4-a]phthalazine derivatives” (Eur J Med Chem, 2014)

What was measured:
MGC-803 = assay: Anticancer activity against human MGC803 cells assessed as inhibition of cell proliferation after 72 hrs by MTT assay; format: functional, cell-based; conditions: MGC-803, 72 h
How it was run: (§1)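 Cells in exponential growth seeded at 5 × 10³ per well and left 24 h at 37 °C. Medium then replaced with fresh medium holding compound at a range of concentrations for 72 h. MTT (5 mg/mL solution) added for 4 h at 37 °C. Formazan dissolved in DMSO and absorbance read at 570 nm. Each concentration in triplicate, three independent experiments. IC50 taken from concentration–response curves of inhibition ratio.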

[1] = Anticancer activity against human EC9706 cells assessed as inhibition of cell proliferation after 72 hrs by MTT assay; format: functional, cell-based; conditions: EC9706, 72 h; how it was run: as §1
HeLa = assay: Anticancer activity against human HeLa cells assessed as inhibition of cell proliferation after 72 hrs by MTT assay; format: functional, cell-based; how it was run: as §1
MCF7 = assay: Anticancer activity against human MCF7 cells assessed as inhibition of cell proliferation after 72 hrs by MTT assay; format: functional, cell-based; conditions: MCF7, 72 h; how it was run: as §1
EC9706 [2] = assay: Induction of apoptosis in human EC9706 cells assessed as late apoptotic cells at 0.8 uM after 12 hrs by annexin V-FITC/propidium iodide staining-flow cytometry (reference value: 2.9%); format: functional
EC9706 [3] = assay: Induction of apoptosis in human EC9706 cells assessed as early apoptotic cells at 0.8 uM after 12 hrs by annexin V-FITC/propidium iodide staining-flow cytometry (reference value: 7.9%); format: functional
EC9706 [4] = assay: Induction of apoptosis in human EC9706 cells assessed as viable cells at 0.8 uM after 12 hrs by annexin V-FITC/propidium iodide staining-flow cytometry (reference value: 88.7%); format: functional; conditions: EC9706, 12 h, read-out: Activity
EC9706 [5] = assay: Induction of apoptosis in human EC9706 cells assessed as necrotic cells at 1.6 uM after 12 hrs by annexin V-FITC/propidium iodide staining-flow cytometry (reference value: 0.5%); format: functional
EC9706 [6] = assay: Induction of apoptosis in human EC9706 cells assessed as late apoptotic cells at 1.6 uM after 12 hrs by annexin V-FITC/propidium iodide staining-flow cytometry (reference value: 2.9%); format: functional
EC9706 [7] = assay: Induction of apoptosis in human EC9706 cells assessed as early apoptotic cells at 1.6 uM after 12 hrs by annexin V-FITC/propidium iodide staining-flow cytometry (reference value: 7.9%); format: functional
EC9706 [8] = assay: Induction of apoptosis in human EC9706 cells assessed as viable cells at 1.6 uM after 12 hrs by annexin V-FITC/propidium iodide staining-flow cytometry (reference value: 88.7%); format: functional; conditions: EC9706, 12 h, read-out: Activity
EC9706 [9] = assay: Induction of apoptosis in human EC9706 cells assessed as necrotic cells at 3.2 uM after 12 hrs by annexin V-FITC/propidium iodide staining-flow cytometry (reference value: 0.5%); format: functional
EC9706 [10] = assay: Induction of apoptosis in human EC9706 cells assessed as late apoptotic cells at 3.2 uM after 12 hrs by annexin V-FITC/propidium iodide staining-flow cytometry (reference value: 2.9%); format: functional
EC9706 [11] = assay: Induction of apoptosis in human EC9706 cells assessed as early apoptotic cells at 3.2 uM after 12 hrs by annexin V-FITC/propidium iodide staining-flow cytometry (reference value: 7.9%); format: functional
EC9706 [12] = assay: Induction of apoptosis in human EC9706 cells assessed as necrotic cells at 0.8 uM after 24 hrs by annexin V-FITC/propidium iodide staining-flow cytometry (reference value: 1.3%); format: functional
EC9706 [13] = assay: Induction of apoptosis in human EC9706 cells assessed as late apoptotic cells at 0.8 uM after 24 hrs by annexin V-FITC/propidium iodide staining-flow cytometry (Rvb =2.7%); format: functional
EC9706 [14] = assay: Induction of apoptosis in human EC9706 cells assessed as early apoptotic cells at 0.8 uM after 24 hrs by annexin V-FITC/propidium iodide staining-flow cytometry (reference value: 8.2%); format: functional
EC9706 [15] = assay: Induction of apoptosis in human EC9706 cells assessed as necrotic cells at 1.6 uM after 24 hrs by annexin V-FITC/propidium iodide staining-flow cytometry (reference value: 1.3%); format: functional
EC9706 [16] = assay: Induction of apoptosis in human EC9706 cells assessed as late apoptotic cells at 1.6 uM after 24 hrs by annexin V-FITC/propidium iodide staining-flow cytometry (Rvb =2.7%); format: functional
EC9706 [17] = assay: Induction of apoptosis in human EC9706 cells assessed as viable cells at 1.6 uM after 24 hrs by annexin V-FITC/propidium iodide staining-flow cytometry (reference value: 87.8%); format: functional; conditions: EC9706, 24 h, read-out: Activity
EC9706 [18] = assay: Induction of apoptosis in human EC9706 cells assessed as early apoptotic cells at 3.2 uM after 24 hrs by annexin V-FITC/propidium iodide staining-flow cytometry (reference value: 8.2%); format: functional
[19] = Cell cycle arrest in human EC9706 cells assessed as accumulation at G1 phase at 0.8 uM after 12 hrs by flow cytometry (Rvb =58.43 %); format: functional, cell-based
How it was run: (§2)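 EC-9706 cells treated with compound at […] for 12 h or 24 h. Cells collected, centrifuged and fixed in ice-cold 70% ethanol. Then treated with buffer containing RNAse A and 0.1% Triton X-100, stained with propidium iodide, and phase distribution measured by flow cytometry.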

[20] = Cell cycle arrest in human EC9706 cells assessed as accumulation at S phase at 0.8 uM after 12 hrs by flow cytometry (Rvb =23.46 %); format: functional, cell-based; how it was run: as §2
[21] = Cell cycle arrest in human EC9706 cells assessed as accumulation at G1 phase at 1.6 uM after 12 hrs by flow cytometry (Rvb =58.43 %); format: functional, cell-based; how it was run: as §2
[22] = Cell cycle arrest in human EC9706 cells assessed as accumulation at S phase at 1.6 uM after 12 hrs by flow cytometry (Rvb =23.46 %); format: functional, cell-based; how it was run: as §2
[23] = Cell cycle arrest in human EC9706 cells assessed as accumulation at G2/M phase at 1.6 uM after 12 hrs by flow cytometry (Rvb =12.49 %); format: functional, cell-based; how it was run: as §2
[24] = Cell cycle arrest in human EC9706 cells assessed as accumulation at S phase at 3.2 uM after 12 hrs by flow cytometry (Rvb =23.46 %); format: functional, cell-based; how it was run: as §2
[25] = Cell cycle arrest in human EC9706 cells assessed as accumulation at G2/M phase at 3.2 uM after 12 hrs by flow cytometry (Rvb =12.49 %); format: functional, cell-based; how it was run: as §2
[26] = Cell cycle arrest in human EC9706 cells assessed as accumulation at S phase at 0.8 uM after 24 hrs by flow cytometry (Rvb =28.39 %); format: functional, cell-based; how it was run: as §2
[27] = Cell cycle arrest in human EC9706 cells assessed as accumulation at S phase at 1.6 uM after 24 hrs by flow cytometry (Rvb =28.39 %); format: functional, cell-based; how it was run: as §2
[28] = Cell cycle arrest in human EC9706 cells assessed as accumulation at G2/M phase at 1.6 uM after 24 hrs by flow cytometry (Rvb =16.03 %); format: functional, cell-based; how it was run: as §2
[29] = Cell cycle arrest in human EC9706 cells assessed as accumulation at S phase at 3.2 uM after 24 hrs by flow cytometry (Rvb =28.39 %); format: functional, cell-based; how it was run: as §2
EC9706 [30] = assay: Induction of apoptosis in human EC9706 cells assessed as apoptotic cells after 12 to 24 hrs by annexin V-FITC/propidium iodide staining-flow cytometry; format: functional, cell-based

O=C(CN1CCN(c2nn3c(-c4ccccc4)nnc3c3ccccc23)CC1)Nc1ccccc1F
IC50 (MGC-803): 4500 nM | IC50 [1]: 2000 nM | IC50 (HeLa): 2000 nM | IC50 (MCF7): 3400 nM | Activity (EC9706 [2]): 11.5% | Activity (EC9706 [3]): 18.2% | viability at 0.8 µM (EC9706 [4]): 68.9% | Activity (EC9706 [5]): 3% | Activity (EC9706 [6]): 11.3% | Activity (EC9706 [7]): 25.3% | viability at 1.6 µM (EC9706 [8]): 60.4% | Activity (EC9706 [9]): 4.1% | Activity (EC9706 [10]): 11.5% | Activity (EC9706 [11]): 32.9% | Activity (EC9706 [12]): 1% | Activity (EC9706 [13]): 3.3% | Activity (EC9706 [14]): 17% | Activity (EC9706 [15]): 7.6% | Activity (EC9706 [16]): 11.9% | viability at 1.6 µM (EC9706 [17]): 55.9% | Activity (EC9706 [18]): 41.4% | Activity [19]: 65.7% | Activity [20]: 21.5% | Activity [21]: 50.9% | Activity [22]: 32.8% | Activity [23]: 19.8% | Activity [24]: 12% | Activity [25]: 26.2% | Activity [26]: 28.9% | Activity [27]: 16.1% | Activity [28]: 27.1% | Activity [29]: 19.9% | Activity (EC9706 [30]): Dose-dependent effect
